Source: ChEMBL document CHEMBL3774373, “Activity and Predicted Nephrotoxicity of Synthetic Antibiotics Based on Polymyxin B” (J Med Chem, 2016)
≈ marks a conversion by molar mass, not a printed value. Bridge positions count the residues as written; N and C are the ends. Square brackets hold non-standard residues; d marks the D form. Peptide text beside a SMILES is read from it. * marks the point of attachment. ξ: configuration not given here. Phe(4-NH2) = Nc1ccc(C[C@H](N)C(=O)O)cc1; dGly(nOct) = CCCCCCCC[C@@H](N)C(=O)O; Gly(octyl) = CCCCCCCC[C@H](N)C(=O)O; ξGly(octyl) = CCCCCCCCC(N)C(=O)O; Octanoyl = CCCCCCCC(=O)*; Dab = NCC[C@H](N)C(=O)O

Key:
Klebsiella pneumoniae [1] = assay: Antibacterial activity against clinical isolate carbapenem and polymyxin resistant Klebsiella pneumoniae 138-16357-20362 after 18 hrs by 2 fold serial dilution method; format: functional
Method in brief: (§1)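 Polymyxin-resistant clinical isolates were grown overnight at 37 °C in NB or MHB with shaking, diluted 50-fold in MHB and grown 1.5–3 h to mid-log phase. The inoculum was 5×10^5 CFU/mL. Compounds were 2-fold broth serial dilutions, final 32 to 0.015 μg/mL; the polymyxin controls ran 128–0.06 μg/mL. The MIC was the lowest concentration with no visible growth after 18 h at 37 °C.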

Pseudomonas aeruginosa [2] = assay: Antibacterial activity against clinical isolate polymyxin resistant Pseudomonas aeruginosa PA9704 after 18 hrs by 2 fold serial dilution method; format: functional; method in brief: as §1
[3] = Cytotoxicity against human HepG2 cells after 24 hrs by resazurin assay; format: cell-based; details: HepG2 cells
Klebsiella pneumoniae [4] = assay: Antibacterial activity against clinical isolate carbapenem and polymyxin resistant Klebsiella pneumoniae Koprana 100650661:1 after 18 hrs by 2 fold serial dilution method; format: functional; method in brief: as §1
Pseudomonas aeruginosa [5] = assay: Antibacterial activity against clinical isolate polymyxin resistant Pseudomonas aeruginosa FADDI-PA070 after 18 hrs by 2 fold serial dilution method; format: functional; method in brief: as §1
Escherichia coli = assay: Antibacterial activity against Escherichia coli ATCC 25922 after 18 hrs by 2 fold serial dilution method; format: functional
Method in brief: (§2)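 Overnight cultures in nutrient or Mueller Hinton broth at 37 °C with shaking, diluted 50-fold into fresh MHB and grown 1.5–3 h to mid-log. Inoculum 5×10^5 CFU/mL in 2-fold serial dilutions, final range 32 to 0.015 μg/mL. MIC read visually after 18 h at 37 °C as the lowest concentration with no visible growth.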

Acinetobacter baumannii [6] = assay: Antibacterial activity against clinical isolate carbapenem and polymyxin resistant Acinetobacter baumannii Ptyela 100734512:2 after 18 hrs by 2 fold serial dilution method; format: functional; method in brief: as §1
Klebsiella pneumoniae [7] = assay: Antibacterial activity against Klebsiella pneumoniae ATCC BAA-2146 expressing NDM-1 after 18 hrs by 2 fold serial dilution method; format: functional
Method in brief: (§3)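 Overnight cultures at 37 °C in nutrient or Mueller Hinton broth with shaking were diluted 50-fold in MHB and grown 1.5–3 h to mid-log phase. The inoculum was 5×10^5 CFU/mL in MHB. Compounds were 2-fold serially diluted, final 32 to 0.015 μg/mL. After 18 h at 37 °C, the MIC was read visually as the lowest concentration with no visible growth.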

Pseudomonas aeruginosa [8] = assay: Antibacterial activity against Pseudomonas aeruginosa ATCC 27853 after 18 hrs by 2 fold serial dilution method; format: functional; method in brief: as §2
Acinetobacter baumannii [9] = assay: Antibacterial activity against Acinetobacter baumannii ATCC 19606 after 18 hrs by 2 fold serial dilution method; format: functional; method in brief: as §2
Klebsiella pneumoniae [10] = assay: Antibacterial activity against multidrug resistant Klebsiella pneumoniae ATCC 700603 after 18 hrs by 2 fold serial dilution method; format: functional; method in brief: as §3
Klebsiella pneumoniae [11] = assay: Antibacterial activity against Klebsiella pneumoniae ATCC 13883 after 18 hrs by 2 fold serial dilution method; format: functional; method in brief: as §2
Staphylococcus aureus = assay: microbe, parasite or virus in culture; details: ATCC 25923, 18 h
[12] = Klebsiella pneumoniae, 700603, 18 h

Molecule	MIC (Klebsiella pneumoniae [1]; 138-16357-20362, 18 h)	MIC (Pseudomonas aeruginosa [2]; PA9704, 18 h)	CC50 at 24 h [3]	MIC (Klebsiella pneumoniae [4]; Koprana 100650661:1, 18 h)	MIC (Pseudomonas aeruginosa [5]; FADDI-PA070, 18 h)	MIC (Escherichia coli; ATCC 25922, 18 h)	MIC (Acinetobacter baumannii [6]; Ptyela 100734512:2, 18 h)	MIC (Klebsiella pneumoniae [7]; ATCC BAA-2146, 18 h)	MIC (Pseudomonas aeruginosa [8]; ATCC 27853, 18 h)	MIC (Acinetobacter baumannii [9]; ATCC 19606, 18 h)	MIC (Klebsiella pneumoniae [10]; [12])	MIC (Klebsiella pneumoniae [11]; ATCC 13883, 18 h)	MIC (Staphylococcus aureus)	further results
CCCCCCCC(=O)NCC(=O)N[C@@H](CCN)C(=O)N[C@H](C(=O)N[C@H]1CCNC(=O)[C@H]([C@@H](C)O)NC(=O)[C@H](CCN)NC(=O)[C@H](CCN)NC(=O)[C@H](CC(C)C)NC(=O)[C@@H](Cc2ccccc2)NC(=O)[C@H](CCN)NC1=O)[C@@H](C)O (Octanoyl-G[Dab]T[Dab][Dab][dF]L[Dab][Dab]T; lactam 4-C)	> 32 µg/mL	> 32 µg/mL	> 300 µM	> 32 µg/mL	> 32 µg/mL	16 µg/mL (≈ 14 µM)	> 32 µg/mL	16 µg/mL (≈ 14 µM)	2 µg/mL (≈ 1.74 µM)	> 32 µg/mL	8 µg/mL (≈ 6.98 µM)	32 µg/mL (≈ 27.9 µM)	> 32 µg/mL	–
CCCCCCCCC1NC(=O)[C@H](CCN)NC(=O)[C@@H](NC(=O)[C@H](CCN)NC(=O)[C@@H](NC(=O)[C@H](CCN)NC(=O)CCCCCCC)[C@@H](C)O)CCNC(=O)[C@H]([C@@H](C)O)NC(=O)[C@H](CCN)NC(=O)[C@H](CCN)NC(=O)[C@H](CC(C)C)NC1=O (stereo not given in full) (Octanoyl-[Dab]T[Dab][Dab][Dab][ξGly(octyl)]L[Dab][Dab]T; lactam 4-C)	16 µg/mL (≈ 13.2 µM)	8 µg/mL (≈ 6.6 µM)	254 µM	16 µg/mL (≈ 13.2 µM)	4 µg/mL (≈ 3.3 µM)	2 µg/mL (≈ 1.65 µM)	16 µg/mL (≈ 13.2 µM)	1 µg/mL (≈ 0.825 µM)	2 µg/mL (≈ 1.65 µM)	1 µg/mL (≈ 0.825 µM)	1 µg/mL (≈ 0.825 µM)	2 µg/mL (≈ 1.65 µM)	16 µg/mL (≈ 13.2 µM)	–
CCCCCCCC[C@H]1NC(=O)[C@H](CCN)NC(=O)[C@@H](NC(=O)[C@H](CCN)NC(=O)[C@@H](NC(=O)[C@H](CCN)NC(=O)CCCCCCC)[C@@H](C)O)CCNC(=O)[C@H]([C@@H](C)O)NC(=O)[C@H](CCN)NC(=O)[C@H](CCN)NC(=O)[C@H](CC(C)C)NC1=O (Octanoyl-[Dab]T[Dab][Dab][Dab][dGly(nOct)]L[Dab][Dab]T; lactam 4-C)	–	–	–	–	–	–	–	–	4 µg/mL (≈ 3.3 µM)	1 µg/mL (≈ 0.825 µM)	–	1 µg/mL (≈ 0.825 µM)	–	–
CCCCCCCC(=O)N[C@@H](CCN)C(=O)N[C@H](C(=O)N[C@@H](CCN)C(=O)N[C@H]1CCNC(=O)[C@H]([C@@H](C)O)NC(=O)[C@H](CCN)NC(=O)[C@H](CCN)NC(=O)[C@H](CC(C)C)NC(=O)[C@@H](Cc2ccccc2)NC(=O)[C@H](CCCNC(=N)N)NC1=O)[C@@H](C)O (Octanoyl-[Dab]T[Dab][Dab]R[dF]L[Dab][Dab]T; lactam 4-C)	> 32 µg/mL	> 32 µg/mL	> 300 µM	> 32 µg/mL	> 32 µg/mL	16 µg/mL (≈ 12.8 µM)	> 32 µg/mL	32 µg/mL (≈ 25.7 µM)	32 µg/mL (≈ 25.7 µM)	> 32 µg/mL	32 µg/mL (≈ 25.7 µM)	> 32 µg/mL	> 32 µg/mL	–
CCCCCCCC(=O)N[C@@H](CCN)C(=O)N[C@H](C(=O)N[C@@H](CCN)C(=O)N[C@H]1CCNC(=O)[C@H]([C@@H](C)O)NC(=O)[C@H](CCN)NC(=O)[C@H](Cc2ccc(N)cc2)NC(=O)[C@H](CC(C)C)NC(=O)[C@@H](Cc2ccccc2)NC(=O)[C@H](CCN)NC1=O)[C@@H](C)O	> 32 µg/mL	> 32 µg/mL	–	> 32 µg/mL	32 µg/mL (≈ 25.6 µM)	0.5 µg/mL (≈ 0.4 µM)	> 32 µg/mL	2 µg/mL (≈ 1.6 µM)	8 µg/mL (≈ 6.39 µM)	4 µg/mL (≈ 3.2 µM)	1 µg/mL (≈ 0.799 µM)	8 µg/mL (≈ 6.39 µM)	> 32 µg/mL	–
CCCCCCCC(=O)N[C@@H](CCN)C(=O)N[C@H](C(=O)N[C@@H](CCN)C(=O)N[C@H]1CCNC(=O)[C@H]([C@@H](C)O)NC(=O)[C@H](CCN)NC(=O)[C@H](CCCNC(=N)N)NC(=O)[C@H](CC(C)C)NC(=O)[C@@H](Cc2ccccc2)NC(=O)[C@H](CCN)NC1=O)[C@@H](C)O	> 32 µg/mL	> 32 µg/mL	–	> 32 µg/mL	32 µg/mL (≈ 25.7 µM)	0.25 µg/mL (≈ 0.201 µM)	32 µg/mL (≈ 25.7 µM)	0.5 µg/mL (≈ 0.401 µM)	1 µg/mL (≈ 0.803 µM)	0.5 µg/mL (≈ 0.401 µM)	0.5 µg/mL (≈ 0.401 µM)	4 µg/mL (≈ 3.21 µM)	> 32 µg/mL	–
CN[C@@H](CC(C)C)C(=O)N[C@H]1C(=O)N[C@@H](CC(N)=O)C(=O)N[C@H]2C(=O)N[C@H]3C(=O)N[C@H](C(=O)N[C@@H](C(=O)O)c4cc(O)cc(O)c4-c4cc3ccc4O)[C@H](O)c3ccc(c(Cl)c3)Oc3cc2cc(c3O[C@H]2O[C@@H](CO)[C@H](O)[C@@H](O)[C@@H]2O[C@@H]2C[C@@](C)(N)[C@@H](O)[C@@H](C)O2)Oc2ccc(cc2Cl)[C@H]1O	–	–	> 300 µM	–	–	–	–	–	–	–	–	–	–	–
GENTAMICIN	–	–	–	–	–	–	–	–	–	–	–	–	–	MIC (Klebsiella pneumoniae [1]): 1 µg/mL; MIC (Pseudomonas aeruginosa [2]): > 32 µg/mL; MIC (Klebsiella pneumoniae [4]): > 32 µg/mL; MIC (Pseudomonas aeruginosa [5]): 32 µg/mL; MIC (Escherichia coli): 0.25 µg/mL; MIC (Acinetobacter baumannii [6]): > 32 µg/mL; MIC (Klebsiella pneumoniae [7]): > 32 µg/mL; MIC (Pseudomonas aeruginosa [8]): 1 µg/mL; MIC (Acinetobacter baumannii [9]): 32 µg/mL; MIC (Klebsiella pneumoniae [10]): 8 µg/mL; MIC (Klebsiella pneumoniae [11]): 0.25 µg/mL
CCCCCCCC(=O)N[C@@H](CCN)C(=O)N[C@H](C(=O)N[C@@H](CCN)C(=O)N[C@H]1CCNC(=O)[C@H]([C@@H](C)O)NC(=O)[C@H](CCN)NC(=O)[C@H](CCN)NC(=O)[C@H](CC(C)C)NC(=O)[C@@H](Cc2ccccc2)NC(=O)[C@H](Cc2ccc(N)cc2)NC1=O)[C@@H](C)O (Octanoyl-[Dab]T[Dab][Dab][Phe(4-NH2)][dF]L[Dab][Dab]T; lactam 4-C)	> 32 µg/mL	> 32 µg/mL	> 300 µM	> 32 µg/mL	> 32 µg/mL	> 32 µg/mL	> 32 µg/mL	–	> 32 µg/mL	> 32 µg/mL	> 32 µg/mL	> 32 µg/mL	> 32 µg/mL	–
CCCCCCCC[C@@H]1NC(=O)[C@@H](Cc2ccccc2)NC(=O)[C@H](CCN)NC(=O)[C@@H](NC(=O)[C@H](CCN)NC(=O)[C@@H](NC(=O)[C@H](CCN)NC(=O)CCCCCCC)[C@@H](C)O)CCNC(=O)[C@H]([C@@H](C)O)NC(=O)[C@H](CCN)NC(=O)[C@H](CCN)NC1=O (Octanoyl-[Dab]T[Dab][Dab][Dab][dF][Gly(octyl)][Dab][Dab]T; lactam 4-C)	–	–	–	–	–	–	–	–	1 µg/mL (≈ 0.803 µM)	2 µg/mL (≈ 1.61 µM)	–	4 µg/mL (≈ 3.21 µM)	–	–
CCCCCCCC(=O)N[C@@H](CCN)C(=O)N[C@H](C(=O)N[C@@H](CCN)C(=O)N[C@H]1CCNC(=O)[C@H]([C@@H](C)O)NC(=O)[C@H](CCN)NC(=O)[C@H](CCNC(=O)[C@@H](N)CCCNC(=N)N)NC(=O)[C@H](CC(C)C)NC(=O)[C@@H](Cc2ccccc2)NC(=O)[C@H](CCN)NC1=O)[C@@H](C)O	> 32 µg/mL	> 32 µg/mL	–	> 32 µg/mL	> 32 µg/mL	0.5 µg/mL (≈ 0.372 µM)	> 32 µg/mL	1 µg/mL (≈ 0.743 µM)	2 µg/mL (≈ 1.49 µM)	4 µg/mL (≈ 2.97 µM)	0.5 µg/mL (≈ 0.372 µM)	4 µg/mL (≈ 2.97 µM)	> 32 µg/mL	–
